Data as given in EPA's CvTdb concentration-time database.

What was measured:
Rat [1] = experiment: concentration in plasma after dosing; details: 9 h; dosed: Primidone; 80 mg/kg; oral; Male; F344
Rat [2] = experiment: concentration in plasma after dosing; details: 0.5 h; dosed: Primidone; 130 mg/kg; oral; Female; F344
Rat [3] = experiment: concentration in plasma after dosing; details: 9 h; dosed: Primidone; 80 mg/kg; oral; Female; F344
Rat [4] = experiment: concentration in plasma after dosing; details: 1.5 h; dosed: Primidone; 30 mg/kg; oral; Female; F344
Rat [5] = experiment: concentration in plasma after dosing; details: dosed: 2-Hydroxy-4-methoxybenzophenone, 250 mg/kg, oral, Female, F344
Mouse [6] = experiment: concentration in plasma after dosing; details: dosed: 2-Hydroxy-4-methoxybenzophenone, 100 mg/kg, oral, Male, B6C3F1
Mouse [7] = experiment: concentration in plasma after dosing; details: 2 h; dosed: 2-Hydroxy-4-methoxybenzophenone; 500 mg/kg; oral; Male; B6C3F1
Mouse [8] = experiment: concentration in plasma after dosing; details: 2 h; dosed: 2-Hydroxy-4-methoxybenzophenone; 50 mg/kg; iv; Female; B6C3F1
Mouse [9] = experiment: concentration in plasma after dosing; details: dosed: 2-Hydroxy-4-methoxybenzophenone, 100 mg/kg, oral, Female, B6C3F1
Mouse [10] = experiment: concentration in plasma after dosing; details: 2.5 min; dosed: 2-Hydroxy-4-methoxybenzophenone; 250 mg/kg; oral; Male; B6C3F1
Rat [11] = experiment: concentration in plasma after dosing; details: dosed: 2-Hydroxy-4-methoxybenzophenone, 100 mg/kg, oral, Male, F344
Mouse [12] = experiment: concentration in plasma after dosing; details: 2 h; dosed: 2-Hydroxy-4-methoxybenzophenone; 50 mg/kg; iv; Female; B6C3F1; remark: listed apart in the source
Rat [13] = experiment: concentration in plasma after dosing; details: dosed: Methyleugenol, 37 mg/kg, iv, Female, F344
Rat [14] = experiment: concentration in plasma after dosing; details: dosed: Methyleugenol, 37 mg/kg, oral, Female, F344/N
Rat [15] = experiment: concentration in plasma after dosing; details: dosed: Methyleugenol, 37 mg/kg, iv, Male, F344
Mouse [16] = experiment: concentration in plasma after dosing; details: dosed: 2,4-Dichlorophenoxyacetic acid, 1.0 mg/kg, oral, Male, B6C3F1
Hamster = experiment: concentration in plasma after dosing; details: dosed: 2,4-Dichlorophenoxyacetic acid, 40 mg/kg, oral, Male, Syrian Golden
Outline: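 Concentration-versus-time or amount-versus-time points were compiled from published in vivo toxicokinetic studies and from two structured collections. The studies were found by PubMed searching, classifier screening and manual review. Points were mostly digitised from plot screenshots with WebPlotDigitizer, otherwise copied from tables, and kept in the reported units. Dose, route, subject details and medium were curated by hand from each paper, and sampling and analytical methods follow each source and were often unreported.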

Rat [17] = experiment: concentration in brain after dosing; details: 3 h; dosed: alpha-Thujone; 25 mg/kg; oral; Female; Harlan Sprague Dawley
Rat [18] = experiment: concentration in brain after dosing; details: 10 min; dosed: alpha-Thujone; 25 mg/kg; oral; Male; Harlan Sprague Dawley
Rat [19] = experiment: concentration in plasma after dosing; details: 3 h; dosed: alpha-Thujone; 50 mg/kg; oral; Female; Harlan Sprague Dawley
Rat [20] = experiment: concentration in plasma after dosing; details: 2 min; dosed: alpha-Thujone; 50 mg/kg; oral; Female; Harlan Sprague Dawley
Rat [21] = experiment: concentration in plasma after dosing; details: 2 min; dosed: alpha-Thujone; 25 mg/kg; oral; Female; Harlan Sprague Dawley
Rat [22] = experiment: concentration in plasma after dosing; details: 6 h; dosed: alpha-Thujone; 25 mg/kg; oral; Male; Harlan Sprague Dawley
Rat [23] = experiment: concentration in plasma after dosing; details: 1.5 h; dosed: alpha-Thujone; 25 mg/kg; oral; Male; Harlan Sprague Dawley
Rat [24] = experiment: concentration in plasma after dosing; details: 6 h; dosed: alpha-Thujone; 25 mg/kg; oral; Male; Harlan Sprague Dawley; remark: listed apart in the source
Rat [25] = experiment: concentration in plasma after dosing; details: 10 min; dosed: alpha-Thujone; 25 mg/kg; oral; Male; Harlan Sprague Dawley
Rat [26] = experiment: concentration in plasma after dosing; details: 12 h; dosed: alpha-Thujone; 50 mg/kg; oral; Male; Harlan Sprague Dawley
Rat [27] = experiment: concentration in plasma after dosing; details: 5 min; dosed: alpha-Thujone; 50 mg/kg; oral; Female; Harlan Sprague Dawley
Rat [28] = experiment: concentration in plasma after dosing; details: 10 min; dosed: alpha-Thujone; 25 mg/kg; oral; Male; Harlan Sprague Dawley; remark: listed apart in the source
Rat [29] = experiment: concentration in liver after dosing; details: 528 h; dosed: Perfluorohexane-1-sulphonic acid – potassium salt; 16 mg/kg; oral; Female; F344
Rat [30] = experiment: concentration in kidney after dosing; details: 192 h; dosed: Perfluorohexane-1-sulphonic acid – potassium salt; 16 mg/kg; oral; Female; F344
Rat [31] = experiment: concentration in kidney after dosing; details: 3 h; dosed: Perfluorohexane-1-sulphonic acid – potassium salt; 16 mg/kg; oral; Female; F344
Rat [32] = experiment: concentration in plasma after dosing; details: dosed: Pyridine, 5 mg/kg, oral, Male, F344

CCC1(c2ccccc2)C(=O)NCNC1=O [Primidone]
Details	concentration in plasma [ng/mL]
Rat [1]	3000
Rat [2]	18800
Rat [3]	21600
Rat [4]	20600

O=C(c1ccccc1)c1ccc(O)cc1O [2,4-Dihydroxybenzophenone]
Details	concentration in plasma [ng/mL]
Mouse [6], 0.25 h	352
Mouse [6], 2 h	173
Mouse [6], 2.5 min	64.5
Mouse [6], 3 h	105
Mouse [6], 10 min	161
Mouse [9], 0.25 h	303
Mouse [9], 2 h	34.9
Mouse [9], 2.5 min	68
Mouse [9], 3 h	30.3
Mouse [9], 10 min	115
Rat [5], 0.25 h	359
Rat [5], 4 h	135
Rat [11], 0.5 h	160
Rat [11], 5 h	40

Details	concentration in plasma [ng/mL]
Mouse [7]	318
Mouse [8]	46.1
Mouse [10]	92.3
Mouse [12]	39.7

C=CCc1ccc(OC)c(OC)c1 [Methyleugenol]
Details	concentration in plasma [ng/mL]
Rat [13], 0.25 h	9760
Rat [13], 1.5 h	576
Rat [14], 2 h	25.2
Rat [14], 2 min	13.3
Rat [15], 3 h	226
Rat [15], 5 min	28800

O=C(O)COc1ccc(Cl)cc1Cl [2,4-Dichlorophenoxyacetic acid]
concentration in plasma [ng/mL]
Details	Hamster	Mouse [16]
0.25 h	57000	3930
0.5 h	88000	3060
1 h	40700	–
1.5 h	16600	–
2 h	12000	1790
3 h	–	990
4 h	3730	–
5 min	26600	3890
6 h	1400	324
8 h	–	161
10 h	34300	–
10 min	–	4270

CC(C)[C@]12CC(=O)[C@H](C)[C@H]1C2 [alpha-Thujone]
Details	concentration in brain [ng/g]	concentration in plasma [ng/mL]
Rat [17]	919	–
Rat [18]	765	–
Rat [19]	–	201
Rat [20]	–	33.6
Rat [21]	–	10.6
Rat [22]	–	267
Rat [23]	–	95.4
Rat [24]	–	68.6
Rat [25]	–	464
Rat [26]	–	20
Rat [27]	–	201
Rat [28]	–	248

O=S(=O)([O-])C(F)(F)C(F)(F)C(F)(F)C(F)(F)C(F)(F)C(F)(F)F.[K+] [Perfluorohexane-1-sulphonic acid – potassium salt]
Details	concentration in kidney [ng/g]	concentration in liver [ng/g]
Rat [29]	–	29800
Rat [30]	15300	–
Rat [31]	18100	–

c1ccncc1 [Pyridine]
Rat [32]
Details	concentration in plasma [ng/mL]
1 h	3160
8 h	1170
